Screening data from PubChem BioAssay.
This is a sample that favours compounds with a hit; in the whole collection about 1.1% have one here.
JMJD2C inh = inhibitors of GASC-1 histone demethylase, primary screen, biochemical, fluorescence, DELFIA europium. Lysine-specific demethylase 4C (Homo sapiens), Q9H3R0. GST-JMJD2C(1-420) H3K9me3 demethylation. inhibition, % at 2.35 µM. 330,000 compounds, 0.069% hits;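 active means more than half of a compound's replicate wells show inhibition beyond 50%, single wells judged on their own value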;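 further: signal counts dimethyl H3K9 product captured on neutravidin plate; 0% = median of DMSO wells and 100% = 0.3 times that DMSO median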
SENP1 FRET inh = human SENP1 catalytic domain inhibitors, primary screen, biochemical, FRET, uHTS | inhibition, % at 10 µM | recombinant SENP1 catalytic domain, CyPet-SUMO1-YPet FRET cleavage | Sentrin-specific protease 1 (Homo sapiens), Q9P0U3 | 360,000 compounds, 0.21% hits | AID 624204, 2012;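 active means inhibition at least 30% at 10 µM, raw YFP signal under a set limit, fluorescence ratio 0.5 to 1.5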;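 further: 0% = enzyme with DMSO and 100% = no enzyme wells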
Target sequence (Q9P0U3 419-644 limits assumed): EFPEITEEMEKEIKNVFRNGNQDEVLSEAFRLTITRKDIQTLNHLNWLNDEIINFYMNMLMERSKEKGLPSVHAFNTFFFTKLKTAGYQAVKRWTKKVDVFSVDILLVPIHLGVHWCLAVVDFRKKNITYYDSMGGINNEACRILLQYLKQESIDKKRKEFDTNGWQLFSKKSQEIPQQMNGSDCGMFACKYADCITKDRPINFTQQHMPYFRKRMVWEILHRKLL
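Assay system: hSENP1 catalytic domain, recombinant. Amount: SENP1 enzyme, 20 pM final. Schedule: 50 min reaction, RT, dark. Technique: FRET, CFP and YFP emission. Control set: no-enzyme wells low, DMSO-plus-enzyme wells high control.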
Arr AP2 block = inhibitors of beta-arrestin/AP2 binding, primary screen, biochemical, GPCR trafficking, flow cytometry. beta-arrestin 1 C-terminal peptide binding to AP2 beta2-adaptin appendage (human). FITC-arrestin peptide / GST-AP2 beads; AP2 beta2 appendage carries R879A mutation. inhibition, % at 10 µM. 340,000 compounds, 0.31% hits. AID 504490, 2011;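 active means inhibition above a set limit, near 3 SD of compounds lacking own fluorescence, cut at about 54% in these data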;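 further: plate controls were DMSO wells for no effect and 5 µM unlabelled arrestin peptide for full effect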
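Test system: GST-tagged AP2 beta2-adaptin appendage (R879A) on 4 µm glutathione beads; also added: fluorescein-tagged arrestin peptide at 50 nM final; timing: 12 min plus 1 h, RT; signal: flow cytometry, FL1 (488/535 nm); read-out: percent drop in bead-associated FITC signal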
FAS-TE inh = FAS thioesterase domain inhibitors, primary screen, biochemical, fluorescence intensity, uHTS; recombinant FAS-TE, OMFH fluorogenic substrate, fluorescence endpoint; inhibition, % at 15 µM; 360,000 compounds, 0.67% hits; AID 602261, 2012;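 active means compounds whose normalised, plate-corrected inhibition of enzyme fluorescence in the single-dose primary screen is 50% or more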;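 further: 0% = DMSO with enzyme and 100% = substrate without enzyme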
FAS-TE inh conf = FAS thioesterase domain inhibitors, confirmation, biochemical, fluorescence intensity, single concentration; shares compounds with FAS-TE inh; recombinant FAS-TE, OMFH fluorogenic substrate; inhibition, % at 15 µM; 2,300 compounds, 45% hits; AID 624325, 2012;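 active means compounds inhibiting the enzyme by at least 50% at 15 µM in any one of the replicates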;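 further: 0% = enzyme with DMSO only and 100% = wells lacking enzyme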
Active calls of the source: *; nt = no result shown.

SMILES	JMJD2C inh	SENP1 FRET inh	Arr AP2 block	FAS-TE inh	FAS-TE inh conf
COc1ccc(NC(=O)/C(C#N)=C/c2c(C)nn(-c3ccc(F)cc3)c2Cl)cc1OC	3	-9	4	56*	33
NS(=O)(=O)c1ccc(N/N=C/c2ccc[nH]2)c([N+](=O)[O-])c1	15	4	11	0	nt
CN(C(=O)c1cccc(NC(=O)Cc2ccc(NC(=O)C3CCCN(S(=O)(=O)c4cccc([N+](=O)[O-])c4)C3)cc2)c1)C1CCCCC1 (stereo not given)	nt	1	3	73*	16
Cc1cccc2cc(/C=N/Nc3ccc(C(=O)O)cc3)c(Cl)nc12	8	-36	-1	54*	50*
Cn1nnc(NC(=S)NC(=O)c2cccc3c(Br)cccc23)n1	9	2	24	0	nt
COCCNC(=O)C(c1ccc(C)cc1)N(CCOC)C(=O)CCC(=O)Nc1ccccn1 (stereo not given)	2	1	1	-8	nt
Cc1nn(CCc2nn[nH]n2)c2nc(-c3ccc(C4CCCCC4)cc3)cc(C(F)(F)F)c12	-2	1	34	69*	14
Nc1ccncc1N	30	1	-6	-17	nt
O=C(O)CCCNc1c(C(=O)Nc2ccc(Cl)cc2)cc([N+](=O)[O-])cc1[N+](=O)[O-]	-9	4	4	74*	81*
CC1CCCC(C)N1C(=O)COC(=O)c1cc([N+](=O)[O-])ccc1N1CCOCC1 (stereo not given)	0	2	-2	63*	74*
COc1ccc(NC(=O)/C(=C\c2cccnc2)NC(=O)c2cccs2)cc1	16	-1	-5	-10	nt
COc1ccc(C(=O)NCC(c2ccco2)N2CCCC2)cc1S(=O)(=O)N1CCCCC1C (stereo not given)	-12	-8	0	-2	nt
Oc1[nH]c2ccc(Br)cc2c1N=Nc1ccc(F)cc1	4	13	-3	-121	nt
Nc1ccc(C(=O)OCC(=O)N2CCc3ccccc3C2)cc1[N+](=O)[O-]	-6	2	-8	23	nt
Cc1nn(-c2ccccc2)c(N2CCCC2)c1/C=N/NC(=O)c1cc(-c2ccccn2)nc2ccccc12	2	3	18	77*	26
O=C(OCC(=O)N1CCc2ccccc2C1)c1ccc(Cl)c([N+](=O)[O-])c1	11	3	2	72*	71*
N#Cc1c(C(F)(F)F)cc(-c2cccs2)nc1SCC(=O)O	8	1	9	18	nt
COc1ccc(OC)c(-c2nc3cc4ccccc4cc3nc2-c2ccccc2)c1	-2	-6	29	53*	14
CCCCNc1nc2c(S(=O)(=O)c3ccccc3)nnn2c2ccccc12	nt	2	2	-2	nt
Cc1ccc(S(=O)(=O)N(C(=O)c2ccco2)c2cc3sc(=O)oc3c3ccccc23)cc1	6	3	nt	53*	32
COc1ccc(OC)c(/C=N/N=C2\SCC(=O)N2Cc2ccco2)c1	10	0	-9	20	nt
Cc1ccc(S(=O)(=O)c2nnn3c2nc(NCCCN2CCCC2=O)c2ccccc23)cc1C	-11	2	8	71*	69*
CC1CC(C)CN(C(=O)COC(=O)c2cc([N+](=O)[O-])ccc2N2CCOCC2)C1 (stereo not given)	10	1	1	83*	81*
COC(=O)c1ccc(COc2cc([N+](=O)[O-])cc3cccnc23)o1	1	-4	7	55*	57*
C=CCOc1c(Br)cc(/C=N/Nc2ccc(C(=O)O)cc2)cc1OCC	-2	-18	11	54*	72*
CCn1cc(C(=O)NCc2ccc3c(c2)OCO3)c(=O)c2cc(S(=O)(=O)N(C)C)ccc21	5	2	-1	57*	42*
COc1ccc(COC(=O)C2CCN(S(=O)(=O)c3ccc(F)cc3)CC2)cc1	0	1	15	27	nt
CC(Cc1c[nH]c2ccccc12)NC(=O)C1CCCNC1=O (stereo not given)	-1	0	-2	-5	nt
